The sample as a whole holds a higher share of hits than the screen did.
H69AR growth 86K = blocks growth of human H69AR lung tumor cells; H69AR lung tumor viability, ATP luminescence, 72 h; stronger effect = lower value; viability, % at 10 µM; hit rate 6% among 85,000; AID 598;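 active means viability at or below 40%; inactive means viability above 40%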;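 further: multidrug resistant small cell line overexpressing MRP-1 efflux transporter; 100% = mean luminescence of untreated control wells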
Calb biofilm kill = kills Candida albicans biofilms. AID 834. hit rate 0.14% among 85,000. inhibition, % at 6 µM. C. albicans biofilm + clotrimazole, Alamar Blue;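 active means inhibition above 20%; inactive means inhibition below 20%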;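 further: preformed 24 hr biofilms exposed to compound for 48 hr; 0% = biofilm without compound and 100% = blank killed by clotrimazole plus chlorhexidine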
Fibroblast inh = blocks proliferation of human lung fibroblasts; LL 47 human lung fibroblast viability, ATP luminescence; stronger effect = lower value; viability, % at 10 µM; hit rate 1.1% among 85,000; AID 719;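 active means viability at or below 50% in the single dose screen; inactive means viability above 50%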;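 further: compound exposure lasted 72 h before the ATP readout; 100% = median luminescence of untreated cell-only wells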
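material = human LL 47 lung fibroblast cells | dosing = compounds added from tenfold dosing solution, 0.1% DMSO final | timing = overnight cell rest, 72 h compound treatment at 37 °C | measured by = CellTiter-Glo luminescence measuring cellular ATP | evaluation = % viability versus median cells-only luminescence | control set = cell-only wells, no compound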
HCT116 PTEN-null = growth suppressors of cells with PTEN tumor suppressor deletion. HCT116 PTEN-null viability, CellTiter-Glo, 60 h; stronger effect = lower value. viability, % at 10 µM. hit rate 1.2% among 140,000. AID 827;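 active means viability at or below a set limit, 4 SD under the median of all tested compounds, cut at about 3.7% in these data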;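 further: PTEN knockout HCT116 line with beta catenin targeted HCT116 as companion control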
HCT116 bCat-KO = beta-catenin-lacking colon tumor cell growth suppression. HCT116 beta-catenin knockout viability, CellTiter-Glo, 60 h; stronger effect = lower value. viability, % at 10 µM. hit rate 1.5% among 140,000;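 active means viability at or under a set limit, the compound median less 4 SD, cut at about 6% in these data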;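 further: 0% = Hyamine 1622 control at 20 µM and 100% = untreated cell control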
HUVEC inhibit = inhibitors of human endothelial cell proliferation; HUVEC proliferation, CellTiter-Glo luminescence, 72 h; stronger effect = lower value; viability, % at 10 µM (by protocol); hit rate 1.1% among 86,000;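 active means viability at or below 30%; inactive means viability above 30%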;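 further: 100% = median luminescence of DMSO-only cell control wells on each plate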
An asterisk follows results filed as active.

Screening CCc1ccc(N(CC(=O)Nc2nc3ccc(C)cc3s2)S(=O)(=O)c2c(C)noc2C)cc1 returned H69AR growth 86K 3.3*, Calb biofilm kill 12, Fibroblast inh 98, HCT116 PTEN-null 23, HCT116 bCat-KO 28 and HUVEC inhibit 50.
`Cc1cc(C)c(C(=O)CSC2=NC(N)=C(C#N)C3(CCCCC3)C2C(N)=O)cc1C` (stereo not given) gave H69AR growth 86K 12*, Calb biofilm kill 9, Fibroblast inh 101, HCT116 PTEN-null 70, HCT116 bCat-KO 81 and HUVEC inhibit 90.
Cc1nc(SC2CC(=O)N(c3cc(Cl)cc(Cl)c3)C2=O)nc2c1CCCC2 (stereo not given) was read as H69AR growth 86K 90, Calb biofilm kill 0, Fibroblast inh 101, HCT116 PTEN-null 96, HCT116 bCat-KO 95 and HUVEC inhibit 72.
For CC(=O)Oc1ccc(N(C(C)=O)S(=O)(=O)c2cccs2)c2ccccc12 the results were H69AR growth 86K 1.4*, Calb biofilm kill -1, Fibroblast inh 112, HCT116 PTEN-null 78, HCT116 bCat-KO 70 and HUVEC inhibit 4.0*.
Screening CSc1nc2ccccc2n1CC(=O)Nc1c(C)cccc1C returned H69AR growth 86K 75, Calb biofilm kill 9, Fibroblast inh 106, HCT116 PTEN-null 62, HCT116 bCat-KO 47 and HUVEC inhibit 86.
Cc1ccccc1-n1nc2c(c1NC(=O)c1cc3ccccc3oc1=O)CS(=O)(=O)C2 was read as H69AR growth 86K 4.2*, Calb biofilm kill -3, Fibroblast inh 88, HCT116 PTEN-null 90, HCT116 bCat-KO 99 and HUVEC inhibit 92.
Cc1ccc(N=Cc2c(O)n(-c3ccc4c(c3)OCO4)c(=O)c3ccccc23)cc1 was read as H69AR growth 86K 9.1*, Calb biofilm kill 9, Fibroblast inh 72, HCT116 PTEN-null 8, HCT116 bCat-KO 48 and HUVEC inhibit 21*.
`COc1cccc(-n2c(SCC(N)=O)nc3c([nH]c4ccccc43)c2=O)c1` gave H69AR growth 86K 23*, Calb biofilm kill 10, Fibroblast inh 66, HCT116 PTEN-null 20, HCT116 bCat-KO 17 and HUVEC inhibit 72.
Screening COCCOC(=O)c1c(C)nc(SCC(=O)Nc2ccc(C)cc2)c(C#N)c1-c1ccco1 returned H69AR growth 86K 53, Calb biofilm kill 11, Fibroblast inh 88, HCT116 PTEN-null 89, HCT116 bCat-KO 95 and HUVEC inhibit 77.
Screening CCOc1ccc(-c2nc(C#N)c(N3CCCCCC3)o2)cc1 returned H69AR growth 86K 74, Calb biofilm kill 21*, Fibroblast inh 107, HCT116 PTEN-null 93, HCT116 bCat-KO 80 and HUVEC inhibit 100.
Screening CC(C)Cc1cc(C(=O)N2N=C(C(F)F)CC2(O)C(F)F)c2ccccc2n1 (stereo not given) returned H69AR growth 86K 92, Calb biofilm kill 10, Fibroblast inh 92, HCT116 PTEN-null 88, HCT116 bCat-KO 91 and HUVEC inhibit 98.
Cc1nc2nc(SCC(=O)NCc3ccco3)nn2c(C)c1Cc1c(F)cccc1Cl was read as H69AR growth 86K 35*, Calb biofilm kill -2, Fibroblast inh 98, HCT116 PTEN-null 53, HCT116 bCat-KO 51 and HUVEC inhibit 68.
`CCCCC(=O)NC(=S)Nc1c(C)cc(Br)cc1C` gave HCT116 PTEN-null 105 and HCT116 bCat-KO 102.
CCN(CC)c1nc2ccccc2c(N)c1-c1ccccc1 was read as H69AR growth 86K 39*, Calb biofilm kill 5, Fibroblast inh 92, HCT116 PTEN-null 14, HCT116 bCat-KO 7 and HUVEC inhibit 78.
`COC(=O)c1[nH]nc(C(=O)OC(C)(C)C)c1-c1ccccc1` gave HCT116 PTEN-null 84 and HCT116 bCat-KO 79.
Screening CCOC(=O)C1CCN(C(=O)c2c(C)oc3c2C(=O)c2ccccc2C3=O)CC1 returned HCT116 PTEN-null 0.7* and HCT116 bCat-KO 1.1*.
`COc1ccc(-c2coc3c(CN4CCCCC4)c(O)c(CN4CCCCC4)c(O)c3c2=O)cc1` gave H69AR growth 86K 7.2*, Calb biofilm kill 9, Fibroblast inh 85, HCT116 PTEN-null 1.6*, HCT116 bCat-KO 1.4* and HUVEC inhibit 85.
O=C(NCCN1CCOCC1)c1cc(Cl)ccc1[N+](=O)[O-] was read as HCT116 PTEN-null 105 and HCT116 bCat-KO 101.
`CCOC(=O)C1C(=O)Nc2nc3ccccc3n2C1C(C)C` (stereo not given) gave H69AR growth 86K 99, Calb biofilm kill 2, Fibroblast inh 98, HCT116 PTEN-null 95, HCT116 bCat-KO 95 and HUVEC inhibit 93.
O=S(=O)(c1ccc(S(=O)(=O)N2CCCC2)cc1)N1CCCCCC1 was read as H69AR growth 86K 95, Calb biofilm kill 9, Fibroblast inh 102, HCT116 PTEN-null 99, HCT116 bCat-KO 95 and HUVEC inhibit 95.
Screening O=c1c2ccccc2nc(/C=C/c2ccc(O)cc2)n1CCc1ccccc1 returned HCT116 PTEN-null 35 and HCT116 bCat-KO 56.
Screening CCSC1=C(C#N)C(c2cccs2)C(C(=O)OC)=C(C)N1 (stereo not given) returned H69AR growth 86K 69, Calb biofilm kill 7, Fibroblast inh 90, HCT116 PTEN-null 89, HCT116 bCat-KO 86 and HUVEC inhibit 92.
`O=C(c1ccc(F)cc1)N1CCN=C1c1ccccc1` gave HCT116 PTEN-null 92 and HCT116 bCat-KO 97.
Screening Cc1cc(C)c(NC(=O)CN2C(=O)NC3(CCCCC3)C2=O)c(Cl)c1 returned H69AR growth 86K 29*, Calb biofilm kill 8, Fibroblast inh 88, HCT116 PTEN-null 81, HCT116 bCat-KO 81 and HUVEC inhibit 81.
For c1ccc(-c2nc(N3CCCCCC3)c3ccccc3n2)nc1 the results were H69AR growth 86K 7.6*, Calb biofilm kill 9, Fibroblast inh 37*, HCT116 PTEN-null 3.4*, HCT116 bCat-KO 3.8* and HUVEC inhibit 58.
For COc1ccc(C(=O)Nc2cc(C(F)(F)F)ccc2Cl)cc1OC the results were HCT116 PTEN-null 97 and HCT116 bCat-KO 101.
For N#C/C(=C\c1ccc(OC(=O)c2ccc(Cl)s2)cc1)c1nc2ccccc2[nH]1 the results were HCT116 PTEN-null 92 and HCT116 bCat-KO 91.
Screening COC(=O)Oc1nsnc1N1CCOCC1 returned H69AR growth 86K 2.7*, Calb biofilm kill 10, Fibroblast inh 93, HCT116 PTEN-null 118, HCT116 bCat-KO 101 and HUVEC inhibit 94.
O=C(COC(=O)c1cccnc1Cl)Nc1nc(-c2ccccc2)cs1 was read as HCT116 PTEN-null 97 and HCT116 bCat-KO 95.
COc1cc2c(cc1NC(=O)Cn1cnc3c1c(=O)n(C)c(=O)n3C)oc1ccccc12 was read as H69AR growth 86K 8.1*, Calb biofilm kill 6, Fibroblast inh 86, HCT116 PTEN-null 81, HCT116 bCat-KO 72 and HUVEC inhibit 76.
O=C(Nc1cccnc1)c1ccc(COc2cc(Cl)ccc2Cl)o1 was read as H69AR growth 86K 37*, Calb biofilm kill 10, Fibroblast inh 82, HCT116 PTEN-null 30, HCT116 bCat-KO 36 and HUVEC inhibit 50.
For CC(C)[C@H](NC(=O)OC(C)(C)C)C(=O)N/N=C/c1cccc2nccnc12 the results were H69AR growth 86K 96, Calb biofilm kill -3, Fibroblast inh 96, HCT116 PTEN-null 99, HCT116 bCat-KO 88 and HUVEC inhibit 76.
